Laboratory results reported in ChEMBL document CHEMBL2062375, “Discovery of an orally efficacious inhibitor of anaplastic lymphoma kinase” (J Med Chem, 2012).
Active and inactive are the calls of the source. No cut-off for these calls is given here.

Assays:
[1] = Cmax in rat at 100 mg/kg, po; type: ADME, organism-based; parameters: dose 100 mg/kg, route oral; conditions: in vivo
Procedure, shortened: (§1)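 Rat oral dose escalation at 10, 30, 55 and 100 mg/kg. Gavage at 5 mL/kg in 40% HPβCD after an overnight fast. Serial tail-vein blood was drawn into heparinized tubes. Plasma was protein-precipitated with acetonitrile and assayed by LC-MS/MS. Cmax and AUC0–12 were derived noncompartmentally; n = 2 at 10 mg/kg.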

[2] = target: T1, ALK tyrosine kinase receptor (Homo sapiens, UniProt Q9UM73); experiment: Inhibition of ALK tyrosine phosphorylation in human Karpas-299 cells after 2 hrs in presence of mouse plasma; type: cell-based
T1 sequence (Q9UM73 whole entry): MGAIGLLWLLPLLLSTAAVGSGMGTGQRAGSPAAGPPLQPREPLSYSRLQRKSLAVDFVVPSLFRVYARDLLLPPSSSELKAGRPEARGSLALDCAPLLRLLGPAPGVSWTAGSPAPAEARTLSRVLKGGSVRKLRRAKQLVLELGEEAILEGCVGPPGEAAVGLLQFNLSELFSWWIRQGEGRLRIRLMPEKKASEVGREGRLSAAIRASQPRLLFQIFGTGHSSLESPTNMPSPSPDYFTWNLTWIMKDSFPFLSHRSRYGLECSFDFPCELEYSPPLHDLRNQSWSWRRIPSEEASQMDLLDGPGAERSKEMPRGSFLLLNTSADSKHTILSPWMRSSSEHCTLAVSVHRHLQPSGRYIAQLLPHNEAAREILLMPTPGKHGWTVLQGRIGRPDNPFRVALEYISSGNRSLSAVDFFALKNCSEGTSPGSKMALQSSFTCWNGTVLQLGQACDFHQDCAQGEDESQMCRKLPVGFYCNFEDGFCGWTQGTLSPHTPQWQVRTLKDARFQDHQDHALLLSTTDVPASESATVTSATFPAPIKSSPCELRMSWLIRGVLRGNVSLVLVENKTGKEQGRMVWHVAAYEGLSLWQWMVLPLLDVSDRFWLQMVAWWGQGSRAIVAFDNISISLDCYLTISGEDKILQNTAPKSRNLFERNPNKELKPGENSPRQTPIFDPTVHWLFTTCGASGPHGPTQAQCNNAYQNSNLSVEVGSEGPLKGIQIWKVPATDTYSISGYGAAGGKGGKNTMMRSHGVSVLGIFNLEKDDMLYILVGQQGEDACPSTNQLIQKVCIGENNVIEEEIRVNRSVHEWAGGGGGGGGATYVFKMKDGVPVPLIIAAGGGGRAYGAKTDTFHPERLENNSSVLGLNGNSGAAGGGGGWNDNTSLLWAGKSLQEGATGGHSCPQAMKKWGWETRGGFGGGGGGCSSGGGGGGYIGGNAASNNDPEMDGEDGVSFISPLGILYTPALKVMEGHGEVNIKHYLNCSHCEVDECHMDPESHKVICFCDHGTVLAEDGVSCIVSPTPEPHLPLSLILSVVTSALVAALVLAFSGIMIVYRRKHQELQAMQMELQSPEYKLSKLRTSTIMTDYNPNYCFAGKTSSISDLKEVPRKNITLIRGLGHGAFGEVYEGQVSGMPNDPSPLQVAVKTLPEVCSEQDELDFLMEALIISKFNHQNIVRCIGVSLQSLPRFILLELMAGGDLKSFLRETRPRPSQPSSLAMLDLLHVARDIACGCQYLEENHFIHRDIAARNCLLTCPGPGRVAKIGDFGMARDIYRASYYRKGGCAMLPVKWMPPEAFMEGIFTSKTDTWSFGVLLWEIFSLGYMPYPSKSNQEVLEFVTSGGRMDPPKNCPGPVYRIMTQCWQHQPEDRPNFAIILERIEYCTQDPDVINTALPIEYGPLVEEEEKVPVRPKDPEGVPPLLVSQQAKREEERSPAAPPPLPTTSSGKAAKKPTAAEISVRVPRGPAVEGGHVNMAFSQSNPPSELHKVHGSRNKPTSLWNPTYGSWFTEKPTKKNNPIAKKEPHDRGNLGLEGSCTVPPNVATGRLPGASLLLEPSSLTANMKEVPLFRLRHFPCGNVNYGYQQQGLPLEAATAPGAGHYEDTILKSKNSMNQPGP

[3] = Cmax in rat at 55 mg/kg, po; type: ADME, organism-based; parameters: dose 55 mg/kg, route oral; conditions: in vivo; procedure, shortened: as §1
[4] = AUC (0 to 12 hrs) in rat 100 mg/kg, po; type: ADME, organism-based; parameters: time < 12 hr, dose 100 mg/kg, route oral; conditions: plasma; procedure, shortened: as §1
[5] = AUC (0 to 12 hrs) in rat 30 mg/kg, po; type: ADME, organism-based; parameters: time < 12 hr, dose 30 mg/kg, route oral; conditions: plasma; procedure, shortened: as §1
[6] = Cmax in rat at 30 mg/kg, po; type: ADME, organism-based; parameters: dose 30 mg/kg, route oral; conditions: in vivo; procedure, shortened: as §1
Rattus norvegicus [7] = experiment: Ratio of AUC (0 to 12 h) at 10 mg/kg, po to AUC (0 to 12 h) at 100 mg/kg, po in rat; type: ADME, organism-based; conditions: in vivo
Procedure, shortened: (§2)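 Oral dose-escalation PK study in rats at 10, 30, 55 and 100 mg/kg. […] The ratio compares the 10 mg/kg value with the 100 mg/kg value.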

[8] = AUC (0 to 12 hrs) in rat 55 mg/kg, po; type: ADME, organism-based; parameters: time < 12 hr, dose 55 mg/kg, route oral; conditions: plasma; procedure, shortened: as §1
Rattus norvegicus [9] = experiment: Ratio of Cmax at 10 mg/kg, po to Cmax at 100 mg/kg, po in rat; type: ADME, organism-based; conditions: in vivo; procedure, shortened: as §2
KARPAS-299 = experiment: Antitumor activity against human KARPAS299 cells expressing NPM-ALK xenografted in SCID mouse assessed as tumor stasis up to 100 mg/kg, po bid for 12 days; type: functional, organism-based; parameters: dose 100 mg/kg
[10] = AUC (0 to 12 hrs) in rat 10 mg/kg, po; type: ADME, organism-based; parameters: time < 12 hr, dose 10 mg/kg, route oral; conditions: plasma; procedure, shortened: as §1
[11] = Cmax in rat at 10 mg/kg, po; type: ADME, organism-based; parameters: dose 10 mg/kg, route oral; conditions: in vivo; procedure, shortened: as §1
[12] = target: T1, ALK tyrosine kinase receptor; experiment: Inhibition of human ALK cytoplasmic domain expressed in baculovirus using GST-PLCgamma as substrate preincubated for 15 mins before substrate addition measured after 1 hr by time resolved fluorescence assay

Row | Cmax [1] [ng/mL] | IC50 [2] [µM] | Cmax [3] [ng/mL] | AUC(0-t) at 12 h [4] [ng·h/mL] | AUC(0-t) at 12 h [5] [ng·h/mL] | Cmax [6] [ng/mL] | Ratio (Rattus norvegicus [7]) | AUC(0-t) at 12 h [8] [ng·h/mL] | Ratio (Rattus norvegicus [9]) | AUC(0-t) at 12 h [10] [ng·h/mL] | Cmax [11] [ng/mL] | IC50 [12] [µM] | Structure (SMILES) | Activity (KARPAS-299)
1 | 1550 | 0.045 | 1450 | 14000 | 11800 | 1360 | 2 | 13800 | 2 | 6020 | 925 | – | CCN1C(=O)CCCc2c1ccc(Nc1ncc(Cl)c(N[C@H]3[C@@H](C(N)=O)[C@@H]4C=C[C@H]3C4)n1)c2OC | Active
2 | – | 0.12 | – | – | – | – | – | – | – | – | – | 0.035 | COc1c(Nc2ncc(Cl)c(N[C@H]3[C@@H](C(N)=O)[C@@H]4C=C[C@H]3C4)n2)ccc2c1CC[C@H](N1CCOCC1)CC2 | –
